The array DNA melting data of Ke et al. (doi:10.1101/2024.01.08.574731)

Experiments:
[1] = folding enthalpy; higher = less favourable; fluorescence melt of hairpins on a sequencing array, two-state fit; conditions: sodium 0.088 M
In short: (§1)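 Hairpins were imaged by Cy3 fluorescence on a sequenced MiSeq flow cell with annealed Cy3 and quencher oligos, in 50 mM Na-HEPES pH 8.0, 25 mM NaCl, in 2.5 °C steps up to 60 °C. Bootstrapped two-state fits of normalised signals gave melting temperature and folding enthalpy. Four replicates were combined by inverse variance, and fitted temperatures were raised by 9.35 °C to match UV melts.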

[2] = melting temperature; fluorescence melt of hairpins on a sequencing array, two-state fit, raised by 9.35 °C to match UV melts; conditions: sodium 0.088 M
In short: as §1

| Sequence | folding enthalpy [1] | Tm [2] |
| --- | --- | --- |
| GTAGTCACGAAAGTGTAC (((..(((....)))))) | -50.2 kJ/mol | 30.5 °C |
| GTAGTCCGAAAGGATTAC (((.(((....))).))) | -144 kJ/mol | 49.4 °C |
| GTAGTCGAAAGACATTAC ((((((....)))..))) | -39.1 kJ/mol | 23.5 °C |
| GTAGTCGAAAGACTATAC ((((((....)))..))) | -55.1 kJ/mol | 42 °C |
| GTAGTCGGAAACGACTGC (.(((((....))))).) | -121 kJ/mol | 53.7 °C |
| GTAGTGACGAAAGTCTAC (((..(((....)))))) | -66.5 kJ/mol | 29.7 °C |
| GTAGTGCGAAAGCATTAC (((.(((....))).))) | -107 kJ/mol | 51 °C |
| GTAGTGGAAACACTAC ((((((....)))))) | -192 kJ/mol | 53.4 °C |
| GTAGTGGGAAACCATTAC (((.(((....))).))) | -134 kJ/mol | 38.1 °C |
| GTAGTGGGAAACCGCTAC ((((.((....)).)))) | -204 kJ/mol | 51.5 °C |
| GTAGTTACGAAAGTATAC (((..(((....)))))) | -43.1 kJ/mol | 23.9 °C |
| GTAGTTCGAAAGAAATAC (((.(((....))).))) | -122 kJ/mol | 42.2 °C |
| GTAGTTCGAAAGAATTAC (((.(((....))).))) | -112 kJ/mol | 42.4 °C |
| GTATAAGAAATTATAC ((((((....)))))) | -60.5 kJ/mol | 29.6 °C |
| GTATAAGCGAAAGCTTAC (((..(((....)))))) | -37.8 kJ/mol | 33.8 °C |
| GTATAAGGAAACTTATAC (((((((....))))))) | -129 kJ/mol | 46 °C |
| GTATACCCGAAAGGGTAC (((..(((....)))))) | -36.9 kJ/mol | 32.4 °C |
| GTATACGAAAGTACTTAC ((((((....)))..))) | -56.4 kJ/mol | 31.5 °C |
| GTATACGAAAGTAGTAC ((((((....))).))) | -48.7 kJ/mol | 29.6 °C |
| GTATAGAAATATAC (((((....))))) | -33.2 kJ/mol | 23.1 °C |
| GTATAGACGAAAGTCTAC (((..(((....)))))) | -43.8 kJ/mol | 33.5 °C |
| GTATAGGAAACTATAC ((((((....)))))) | -108 kJ/mol | 41.5 °C |
| GTATAGGCGAAAGCCTAC (((..(((....)))))) | -34 kJ/mol | 31.8 °C |

| Sequence | folding enthalpy [1] | Tm [2] |
| --- | --- | --- |
| GTATATCCGAAAGGATAC (((..(((....)))))) | -52 kJ/mol | 34.7 °C |
| GTATATCGAAAGATGTAC (((.(((....))).))) | -133 kJ/mol | 44.5 °C |
| GTATATCGAAAGATTTAC (((.(((....))).))) | -91.3 kJ/mol | 36.4 °C |
| GTATATGGAAACGTATAC (((((.(....).))))) | -102 kJ/mol | 35.2 °C |
| GTATCACCGAAAGGTTAC (((..(((....)))))) | -34.6 kJ/mol | 25.8 °C |
| GTATCAGGAAACTGGTAC (((.(((....))).))) | -123 kJ/mol | 43.5 °C |
| GTATCCCGAAAGGGCTAC (((.(((....))).))) | -94.2 kJ/mol | 41.3 °C |
| GTATCCCGAAAGGGTTAC (((.(((....))).))) | -87.9 kJ/mol | 47.4 °C |
| GTATCCGAAAGGAACTAC ((((((....)))..))) | -59.9 kJ/mol | 33.4 °C |
| GTATCCGAAAGGAGCTAC ((((((....)))..))) | -52.8 kJ/mol | 31.8 °C |
| GTATCCGAAAGGATCTAC ((((((....)))..))) | -57.3 kJ/mol | 39.1 °C |
| GTATCGAAAGATAC (((((....))))) | -105 kJ/mol | 52.7 °C |
| GTATCGCGAAAGCGGTAC (((.(((....))).))) | -122 kJ/mol | 56.5 °C |
| GTATCGGGAAACCGGTAC (((.(((....))).))) | -134 kJ/mol | 48.9 °C |
| GTATCTCCGAAAGGATAC (((..(((....)))))) | -82.2 kJ/mol | 30.7 °C |
| GTATCTCGAAAGAGGTAC (((.(((....))).))) | -144 kJ/mol | 48.7 °C |
| GTATCTCGAAAGAGTTAC (((.(((....))).))) | -111 kJ/mol | 36.4 °C |
| GTATCTGAAAAGATAC ((((((....)))))) | -139 kJ/mol | 49.2 °C |
| GTATGACCGAAAGGTTAC (((..(((....)))))) | -43.3 kJ/mol | 30.5 °C |
| GTATGAGGAAACTCGTAC (((.(((....))).))) | -140 kJ/mol | 44 °C |
| GTATGCCGAAAGGCTAC (((.(((....)))))) | -54.7 kJ/mol | 48.3 °C |
| GTATGCGAAAGCAATAC ((((((....))).))) | -85 kJ/mol | 49.4 °C |
| GTATGCGAAAGCAATTAC ((((((....)))..))) | -44.6 kJ/mol | 28.2 °C |

| Sequence | folding enthalpy [1] | Tm [2] |
| --- | --- | --- |
| GTATGCGAAAGCAGCTAC ((((((....)))..))) | -56.1 kJ/mol | 32.8 °C |
| GTATGCGGAAACACATAC (((((.(....).))))) | -137 kJ/mol | 39.8 °C |
| GTATGCGGAAACGCATGC (.(((((....))))).) | -88.8 kJ/mol | 55.5 °C |
| GTATGCGGAAACGTATGC (.((.((....)).)).) | -75.5 kJ/mol | 32.2 °C |
| GTATGGACGAAAGTCTAC (((..(((....)))))) | -45.5 kJ/mol | 29.2 °C |
| GTATGGCGAAAGCCGTAC (((.(((....))).))) | -108 kJ/mol | 56.9 °C |
| GTATGGGAAACCATAC ((((((....)))))) | -154 kJ/mol | 50.8 °C |
| GTATGGGGAAACCCATAC (((((((....))))))) | -140 kJ/mol | 59 °C |
| GTATGTCGAAAGACGTAC (((.(((....))).))) | -104 kJ/mol | 52.8 °C |
| GTATGTCGAAAGACTTAC (((.(((....))).))) | -105 kJ/mol | 45.5 °C |
| GTATGTGGAAACACGTAC (((.(((....))).))) | -123 kJ/mol | 47.1 °C |
| GTATTACGAAAGTATAC (((.(((....)))))) | -75.5 kJ/mol | 32.5 °C |
| GTATTAGGAAACCAATAC (((((.(....).))))) | -59.2 kJ/mol | 25.9 °C |
| GTATTCGAAAGAAGTAC ((((((....))).))) | -37 kJ/mol | 24.9 °C |
| GTATTCGCGAAAGCGTAC (((..(((....)))))) | -33.5 kJ/mol | 23.4 °C |
| GTATTGGAAACAATAC ((((((....)))))) | -112 kJ/mol | 46.5 °C |
| GTATTGGGAAACCAATGC (.(((((....))))).) | -113 kJ/mol | 44.3 °C |
| GTATTGGGAAACCAGTAC (((.(((....))).))) | -114 kJ/mol | 40 °C |
| GTATTTCGAAAGAACTAC (((.(((....))).))) | -80.2 kJ/mol | 31.7 °C |
| GTATTTCGAAAGAATTAC (((.(((....))).))) | -118 kJ/mol | 33.3 °C |
| GTCAAAGGAAACCTTGAC (((((.(....).))))) | -112 kJ/mol | 38.2 °C |
| GTCAAAGGAAACTTTGAC (((((((....))))))) | -188 kJ/mol | 55.8 °C |
| GTCAACCCGAAAGGGGAC (((..(((....)))))) | -62.8 kJ/mol | 41.8 °C |

| Sequence | folding enthalpy [1] | Tm [2] |
| --- | --- | --- |
| GTCAACGGAAACGTTGGC (.(((((....))))).) | -136 kJ/mol | 54.9 °C |
| GTCAAGCGAAAGCTCGAC (((.(((....))).))) | -127 kJ/mol | 49.7 °C |
| GTCAAGGAAACTTGAC ((((((....)))))) | -124 kJ/mol | 53.5 °C |
| GTCAAGGCGAAAGCCGAC (((..(((....)))))) | -42.6 kJ/mol | 48.1 °C |
| GTCAAGGGAAACCTTGAC (((((((....))))))) | -197 kJ/mol | 58 °C |
| GTCAAGGGAAACCTTGGC (.(((((....))))).) | -139 kJ/mol | 49.4 °C |
| GTCAATGCGAAAGCAGAC (((..(((....)))))) | -68.4 kJ/mol | 39.1 °C |
| GTCAATGGAAACACTGAC ((((.((....)).)))) | -92.3 kJ/mol | 34.5 °C |
| GTCAATGGAAACATCGAC (((.(((....))).))) | -139 kJ/mol | 33.3 °C |
| GTCACACGAAAGTGGAC (((.(((....)))))) | -78.2 kJ/mol | 48.6 °C |
| GTCACAGGAAACTACGAC (((..((....))..))) | -91.3 kJ/mol | 28.4 °C |
| GTCACCCGAAAGGGAGAC (((.(((....))).))) | -140 kJ/mol | 57.2 °C |
| GTCACCGAAAGGTACGAC ((((((....)))..))) | -75.2 kJ/mol | 41.2 °C |
| GTCACCGAAAGGTATGAC ((((((....)))..))) | -84.5 kJ/mol | 40.1 °C |
| GTCACCGAAAGGTCCGAC ((((((....)))..))) | -47 kJ/mol | 31.1 °C |
| GTCACCGAAAGGTCTGAC ((((((....)))..))) | -63.6 kJ/mol | 33.7 °C |
| GTCACCGAAAGGTGGAC ((((((....))).))) | -59.1 kJ/mol | 54.2 °C |
| GTCACCGAAAGGTGGGAC ((((((....)))..))) | -40 kJ/mol | 39 °C |
| GTCACCGAAAGGTGTGAC ((((((....)))..))) | -48.7 kJ/mol | 42.4 °C |
| GTCACCGAAAGGTTTGAC ((((((....)))..))) | -65.2 kJ/mol | 37.4 °C |
| GTCACCGGAAACAGTGAC (((((.(....).))))) | -136 kJ/mol | 44.9 °C |
| GTCACGCGAAAGCGAGAC (((.(((....))).))) | -73.2 kJ/mol | 60.1 °C |
